Data set [1] can be described thus: Toxicity in ip dosed mouse. It counts as organism-based. To be noted: in vivo. An outline of the steps:
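Acute toxicity test in mice with test article given by intraperitoneal injection; read-out was the LD50 (mg/kg).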

Data set [2] has as its system Aorta. Kind of data set: Vasorelaxant activity in rat thoracic aorta assessed as inhibition of norepinephrine-induced contractions Ca2+-free medium. It counts as functional, tissue-based.
The subject of data set [3] is Aorta. The data set can be described thus: Vasorelaxant activity in rat thoracic aorta assessed as relaxation of resting tension.

Bounds are passed on as bounds.

What is called LD50 is the dose at which mortality reaches 50%. A high value points to lower toxicity. One may read the IC50 as the concentration needed to halve the response being measured. In turn, `CCCCC1OC(=O)c2ccccc21` (stereo not drawn) [RAC-3-N-BUTYLPHTHALIDE] had an LD50 in data set [1] of 751 mg/kg. In the data set with Aorta [2], the IC50 came out at 130 µM.
As for `CCCCC1OC(=O)c2ccc(Cl)cc21` (stereo not given), the Activity entry in the data set on Aorta [3] was “Dose-dependent effect”.
The molecule `CCCCC1OC(=O)c2cc(F)ccc21` (stereo not given) came in with an LD50 in data set [1] of 593 mg/kg. In the data set with Aorta [2], the IC50 stood at 132 µM and the inhibition result was “Dose-dependent effect”.
For the molecule `CCCCC1OC(=O)c2ccc(Br)cc21` (stereo not given), the Activity entry in the data set on Aorta [3] is “Dose-dependent effect”.
Turning to `CCCCC1OC(=O)c2cc(Br)ccc21` (stereo not given), the LD50 in data set [1] is more than 1000 mg/kg. Also, in the data set with Aorta [2], the IC50 worked out at 107 µM and the inhibition result is “Dose-dependent effect”.

(Values after ChEMBL document CHEMBL1157855, “Synthesis and biological activity of n-butylphthalide derivatives” (Eur J Med Chem, 2010).)
